Converted amounts (≈) assume the structure as drawn. The source made the active and inactive calls. No cut-off for these calls is given here.
Experiments:
Rattus norvegicus [1] = assay: Percent inhibition of PCA reaction in anesthetized rats after 11.7 mg/kg intraduodenal administration for 15 min; assay type: functional; conditions: 0.25 h
Procedure, shortened: (§1)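 Passive cutaneous anaphylaxis in anesthetized rats. Passive sensitization used intradermal IgE antiserum (1:2.5 and 1:10), with a 48-h latent period. Intraduodenal or oral dose is expressed as free-acid equivalent of the salt given. Rats were challenged at 15 min, 3, 6 or 24 h with iv egg albumin 25 mg/kg plus Evans blue 25 mg/kg. Inhibition was calculated from mean spot diameters versus vehicle controls, 10 animals per dose.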

Rattus norvegicus [2] = assay: Percent inhibition of PCA reaction in anesthetized rats at 11.7 mg/kg intraduodenal administration for 3 hr
Rattus norvegicus [3] = assay: Antiallergic activity by passive cutaneous anaphylaxis test in rats by intraduodenal administration; assay type: functional
Procedure, shortened: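 Recipient male Harlan-Sprague-Dawley or Wistar rats (100–150 g) received 0.1 mL intradermal antiserum at 1:2.5 and 1:10. Donor antiserum came from rats given egg albumin 1 mg im plus killed B. pertussis 2 × 10¹⁰ ip, bled 10–12 days later. After 48 h, drug went intraduodenally under anesthesia, then iv egg albumin 25 mg/kg with Evans blue 25 mg/kg. Read-out was spot-diameter inhibition versus controls, ≥5 rats/dose; ED50 was estimated.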

Cavia porcellus [4] = species on record: Cavia porcellus; assay: Evaluation of in vitro bronchodilator activity in isolated guinea pig tracheal spiral preparation; assay type: functional; conditions: Trachea
Procedure, shortened: (§2)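 Guinea pig tracheal spiral held under 1.0 g tension, equilibrated 90–120 min to maximal spontaneous tonus. One drug concentration per spiral, ≥3 trials per concentration. Relaxation was expressed as % of that produced by papaverine (10 µg/mL) in the same tissue. Concentrations are bath values in µg/mL; the 50%-relaxation concentration was obtained by regression.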

Rattus norvegicus [5] = assay: Antiallergic activity by passive cutaneous anaphylaxis test in rats by intravenous administration; assay type: functional
Procedure, shortened: (§3)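 Donor rats got egg albumin im (1 mg/rat) plus killed B. pertussis vaccine ip (2 × 10¹⁰ organisms/rat) and were bled 10–12 days later for IgE-rich antiserum. Recipient rats (100–150 g) were sensitized intradermally with 0.1 mL of 1:2.5 and 1:10 antiserum dilutions.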

Rattus norvegicus [6] = assay: Percent inhibition of PCA reaction in anesthetized rats at 47.6 mg/kg oral administration for 3 hr; assay type: functional; procedure, shortened: as §1
Rattus norvegicus [7] = species on record: Rattus norvegicus; assay: Antiallergic activity by passive cutaneous anaphylaxis test in vitro in rats; assay type: functional
Procedure, shortened: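 Peritoneal mast cells were lavaged from male Harlan-Sprague-Dawley rats (200–300 g) with HBSS containing 0.1% albumin and 5 mM phosphate. Cells were sensitized with IgE antiserum plus heparin for 2 h at 37 °C, then challenged with egg albumin, drug added simultaneously. After 10 min, histamine was measured fluorimetrically; inhibition versus no-drug release, four trials per concentration.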

Rattus norvegicus [8] = assay: Percent inhibition of PCA reaction in anesthetized rats at 47.6 mg/kg oral administration for 6 hr; assay type: functional; procedure, shortened: as §1
[9] = Inhibition of rat lung cGMP-Phosphodiesterase
Rattus norvegicus [10] = assay: Percent inhibition of PCA reaction in anesthetized rats at 47.6 mg/kg oral administration for 15 min; assay type: functional; conditions: 0.25 h; procedure, shortened: as §1
Rattus norvegicus [11] = assay: Percent inhibition of PCA reaction in anesthetized rats at 47.6 mg/kg oral administration for 24 hr r; assay type: functional; procedure, shortened: as §1
Cavia porcellus [12] = species on record: Cavia porcellus; assay: In vitro bronchodilator activity in isolated guinea pig tracheal spiral preparation; assay type: functional; conditions: Trachea; procedure, shortened: as §2
Rattus norvegicus [13] = assay: In vivo bronchodilator activity in methacholine (intravenous) induced bronchospasm in male Harlan-Sprague-Dawley rats when administered intraduodenally; statistically significant inhibition of < 50% at thr stated dose; assay type: functional
Rattus norvegicus [14] = assay: Antiallergic activity by passive cutaneous anaphylaxis test in ovalbumin sensitized male Harlan-Sprague-Dawley rats administered perorally; assay type: functional; conditions: po; procedure, shortened: as §3
Rattus norvegicus [15] = assay: Antiallergic activity was evaluated by inhibition of allergen-induced bronchospasm in male Harlan-Wistar rats when administered intraduodenally 15 min prior to antigen challenge; assay type: functional; conditions: intraduodenal
Rattus norvegicus [16] = assay: In vivo bronchodilator activity in methacholine (intravenous) induced bronchospasm in male Harlan-Sprague-Dawley rats when administered intraduodenally; assay type: functional
Rattus norvegicus [17] = assay: Antiallergic activity was evaluated by passive cutaneous anaphylaxis test in egg albumin sensitized male Harlan-Sprague-Dawley rats when administered perorally; assay type: functional; conditions: po; procedure, shortened: as §3
Rattus norvegicus [18] = assay: Percent inhibition of PCA reaction at 33 mg/kg oral dose after 24 hr r; assay type: functional
Rattus norvegicus [19] = assay: In vivo bronchodilator effect on (intravenous) methacholine-induced bronchospasm in male Harlan-Sprague-Dawley rats at 10 mg/kg intraduodenal dose (inactive); assay type: functional, organism-based; design: dose 10 mg/kg
Rattus norvegicus [20] = assay: Antiallergic activity by passive cutaneous anaphylaxis test in ovalbumin sensitized male Harlan-Sprague-Dawley rats at 25 mg/kg oral dose (inactive); assay type: functional, organism-based; design: dose 25 mg/kg; procedure, shortened: as §3

SMILES: Cn1c(=O)c2nc[nH]c2n(C)c1=O.O [THEOPHYLLINE]
- inhibition in vivo at 11.7 mg/kg (Rattus norvegicus [1]): 42.4%
- inhibition in vivo at 11.7 mg/kg (Rattus norvegicus [2]): 25.1%
- ED50 (Rattus norvegicus [3]): 11.7 mg/kg
- IC50 (Cavia porcellus [4]): 18.5 µg/mL
- ED50 (Rattus norvegicus [5]): > 7.9 mg/kg
- inhibition in vivo at 47.6 mg/kg (Rattus norvegicus [6]): 52.5%
- IC50 (Rattus norvegicus [7]): 2.5 mM
- inhibition in vivo at 47.6 mg/kg (Rattus norvegicus [8]): 13%
- Ki [9]: 1.15 mM
- inhibition in vivo at 47.6 mg/kg (Rattus norvegicus [10]): 51.9%
- inhibition in vivo at 47.6 mg/kg (Rattus norvegicus [11]): 0%

SMILES: O=C1c2[nH]nnc2N(Cc2ccc(F)cc2)C2=NCCN12
- IC50 (Cavia porcellus [12]): > 200 µg/mL
- ED50 (Rattus norvegicus [13]): > 10 mg/kg

SMILES: CC(C)CN1C2=NC(C)CN2C(=O)c2[nH]cnc21 (stereo unspecified)
- IC50 (Cavia porcellus [12]): 14 µg/mL (≈ 56.6 µM)
- ED50 (Rattus norvegicus [14]): > 30 mg/kg

SMILES: O=C1c2[nH]c(Br)nc2N(Cc2ccc(Cl)cc2)C2=NCCN12
- IC50 (Cavia porcellus [4]): 54 µg/mL (≈ 142 µM)

SMILES: Cc1nc2c(n1C)C(=O)N1CC(C)N=C1N2Cc1ccc(Cl)cc1 (stereo unspecified)
- IC50 (Cavia porcellus [12]): 7.9 µg/mL (≈ 23 µM)
- ED50 (Rattus norvegicus [15]): 14.2 mg/kg
- ED50 (Rattus norvegicus [16]): 7.5 mg/kg
- ED50 (Rattus norvegicus [17]): 38.7 mg/kg

SMILES: C[C@H]1N=C2N(Cc3ccc(Cl)cc3)c3[nH]cnc3C(=O)N2[C@H]1C
- IC50 (Cavia porcellus [12]): 0.7 µg/mL (≈ 2.12 µM)
- ED50 (Rattus norvegicus [15]): 1.7 mg/kg
- ED50 (Rattus norvegicus [16]): 3 mg/kg
- ED50 (Rattus norvegicus [17]): 28.5 mg/kg

SMILES: O=C1c2[nH]cnc2N(Cc2ccccc2Cl)C2=NCCN12
- IC50 (Cavia porcellus [12]): 49 µg/mL (≈ 162 µM)

SMILES: Cc1nc2c([nH]1)N(Cc1ccc(Cl)cc1)C1=NC(C)(C)CN1C2=O
- IC50 (Cavia porcellus [12]): 1.7 µg/mL (≈ 4.94 µM)
- ED50 (Rattus norvegicus [15]): 1.08 mg/kg
- ED50 (Rattus norvegicus [16]): 7.3 mg/kg
- ED50 (Rattus norvegicus [17]): 44.4 mg/kg

SMILES: CC(C)CN1C2=NCCN2C(=O)c2[nH]c(C(C)C)nc21
- IC50 (Cavia porcellus [12]): 11.5 µg/mL (≈ 41.8 µM)
- ED50 (Rattus norvegicus [16]): 9.5 mg/kg
- ED50 (Rattus norvegicus [17]): 15.3 mg/kg

SMILES: N=C1c2[nH]cnc2N(Cc2ccc(Cl)cc2)C2=NCCN12
- IC50 (Cavia porcellus [12]): 19.8 µg/mL (≈ 65.8 µM)
- ED50 (Rattus norvegicus [13]): > 30 mg/kg

SMILES: O=C1c2[nH]cnc2N(Cc2ccc(Cl)cc2)C2=NCCN12
- inhibition in vivo at 33 mg/kg (Rattus norvegicus [18]): 11.5%
- IC50 (Cavia porcellus [12]): 14 µg/mL (≈ 46.4 µM)
- ED50 (Rattus norvegicus [3]): 8.4 mg/kg
- ED50 (Rattus norvegicus [15]): 0.9 mg/kg
- ED50 (Rattus norvegicus [5]): 2.4 mg/kg
- IC50 (Rattus norvegicus [7]): 0.49 mM

SMILES: Cc1nc2c([nH]1)C(=O)N1CC(C)N=C1N2Cc1ccc(Cl)cc1 (stereo unspecified)
- IC50 (Cavia porcellus [12]): 4.4 µg/mL (≈ 13.3 µM)
- ED50 (Rattus norvegicus [15]): 1.23 mg/kg
- ED50 (Rattus norvegicus [16]): 1 mg/kg
- ED50 (Rattus norvegicus [17]): 30.2 mg/kg

SMILES: CCc1nc2c([nH]1)N(CC(C)C)C1=NCCN1C2=O
- IC50 (Cavia porcellus [12]): 16.7 µg/mL (≈ 63.9 µM)

SMILES: Cn1c(Br)nc2c1C(=O)N1CCN=C1N2Cc1ccc(Cl)cc1
- ED50 (Rattus norvegicus [19]): inactive
- IC50 (Cavia porcellus [4]): 3.9 µg/mL (≈ 9.88 µM)

SMILES: O=C1c2nc[nH]c2N(Cc2ccccc2)C2=NCCN12
- IC50 (Cavia porcellus [12]): 22.5 µg/mL (≈ 84.2 µM)
- ED50 (Rattus norvegicus [20]): inactive

SMILES: O=C1c2nc[nH]c2N(CC2CCCCC2)C2=NCCN12
- ED50 (Rattus norvegicus [20]): inactive
- IC50 (Cavia porcellus [4]): 10 µg/mL (≈ 36.6 µM)

SMILES: Cn1c(N)nc2c1C(=O)N1CCN=C1N2Cc1ccc(Cl)cc1
- IC50 (Cavia porcellus [12]): 4.8 µg/mL (≈ 14.5 µM)
- ED50 (Rattus norvegicus [13]): > 30 mg/kg

SMILES: CC1CN2C(=O)c3c(ncn3C)N(Cc3ccc(Cl)cc3)C2=N1 (stereo unspecified)
- IC50 (Cavia porcellus [12]): 2.3 µg/mL (≈ 6.97 µM)
- ED50 (Rattus norvegicus [15]): 3.4 mg/kg
- ED50 (Rattus norvegicus [16]): 1.1 mg/kg
- ED50 (Rattus norvegicus [17]): 28.9 mg/kg

SMILES: O=C1c2[nH]cnc2N(Cc2cccc(Cl)c2)C2=NCCN12
- IC50 (Cavia porcellus [12]): 12.5 µg/mL (≈ 41.4 µM)

SMILES: Cc1nc2c([nH]1)N(Cc1ccc(Cl)cc1)C1=NCCN1C2=O
- IC50 (Cavia porcellus [12]): 5.3 µg/mL (≈ 16.8 µM)
- ED50 (Rattus norvegicus [16]): 1.3 mg/kg

SMILES: O=C1c2[nH]cnc2N(Cc2ccc(F)cc2)C2=NCCN12
- IC50 (Cavia porcellus [12]): 17.5 µg/mL (≈ 61.3 µM)

From ChEMBL document CHEMBL1121553, “Substituted 6,7-dihydroimidazo[1,2-a]purin-9(4H)-ones” (J Med Chem, 1980)
